Holding throughout (type): functional
Assay [1] has as its system Staphylococcus aureus. Description: Antimicrobial activity against methicillin-resistant Staphylococcus aureus 33 by agar dilution method. The procedure, abridged:
(§1)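 NCCLS agar dilution MIC in Mueller Hinton agar. Compounds were made up as 1 mg/mL DMSO stocks and serially diluted 2-fold into molten agar, final range 16 to 0.015. Direct colony suspensions in saline were set to 0.5 McFarland, diluted 10-fold, and spotted with a replicator. Plates were incubated in ambient air at 35 °C for 18–24 h.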
(In general: Agar dilution tests growth on a series of plates holding different concentrations.)

In a further assay the test system is Moraxella catarrhalis. The assay is described as follows: Antimicrobial activity against Moraxella catarrhalis M2 by agar dilution method. The procedure, abridged:
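MIC was read by NCCLS agar dilution using doubling dilutions in Mueller Hinton agar, 16–0.015 µg/mL final, from 1 mg/mL DMSO stocks. Colonies were suspended in saline to 0.5 McFarland, diluted 10-fold and transferred with a replicator. Plates were incubated at 35 °C for 18–24 h.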

A further assay relates to Haemophilus influenzae. Description: Antimicrobial activity against Haemophilus influenzae ATCC 49247 by agar dilution method. A digest of the protocol:
(§2)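 NCCLS agar dilution with serial 2-fold drug dilutions in Mueller Hinton agar, 16–0.015 µg/mL final. Drug stocks were 1 mg/mL in DMSO. The inoculum was a 0.5 McFarland saline colony suspension diluted 10-fold and replicator-spotted. As fastidious organisms, plates were incubated in 5% CO₂ at 35 °C for 18–24 h.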

The subject of another assay is Enterococcus faecium. The assay is described as follows: Antimicrobial activity against vancomycin-resistant Enterococcus faecium 6A by agar dilution method. The procedure, abridged: as §1
The subject of another assay is Streptococcus pyogenes. Description: Antimicrobial activity against Streptococcus pyogenes ATCC 19615 by agar dilution method.
In assay [2] the test system is Staphylococcus aureus. The assay is described as follows: Antimicrobial activity against Staphylococcus aureus ATCC 25923 by agar dilution method. A digest of the protocol: as §1
Assay [3] relates to Staphylococcus aureus. Description: Antimicrobial activity against methicillin-resistant Staphylococcus aureus 562 by agar dilution method. The procedure, abridged: as §1
In a further assay the test system is Enterococcus faecalis. Description: Antimicrobial activity against Enterococcus faecalis ATCC 29212 by agar dilution method. The procedure, abridged:
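Compounds were stocked at 1 mg/mL in DMSO. Direct colony suspensions in saline were set to 0.5 McFarland, diluted 10-fold and applied with a replicator. Plates were incubated in ambient air at 35 °C for 18–24 h.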

Assay [4] has as its system Staphylococcus aureus. Description: Antimicrobial activity against Staphylococcus aureus 15187 by agar dilution method. A digest of the protocol:
as §1

Another assay concerns Streptococcus pneumoniae. The assay is described as follows: Antimicrobial activity against Streptococcus pneumoniae ATCC 6303 by agar dilution method. A digest of the protocol:
as §2

Values after ≈ are worked out from the molar mass of the structure shown.

For the compound `CC(=O)NC[C@H]1CN(c2ccc(N3CCN(c4ccc([N+](=O)[O-])s4)CC3)c(F)c2)C(=O)O1`, the MIC in the assay with Staphylococcus aureus [1] is 0.25 µg/mL (≈ 0.539 µM); against Moraxella catarrhalis, 0.25 µg/mL (≈ 0.539 µM); in the assay with Haemophilus influenzae it was 8 µg/mL (≈ 17.3 µM); against Enterococcus faecium it was 0.25 µg/mL (≈ 0.539 µM); in the assay on Streptococcus pyogenes, 0.125 µg/mL (≈ 0.27 µM); with Staphylococcus aureus [2], 0.25 µg/mL (≈ 0.539 µM). The MIC was found to be 0.25 µg/mL (≈ 0.539 µM) with Staphylococcus aureus [3], 0.25 µg/mL (≈ 0.539 µM) in the assay with Enterococcus faecalis, 0.25 µg/mL (≈ 0.539 µM) with Staphylococcus aureus [4] and 0.125 µg/mL (≈ 0.27 µM) in the assay on Streptococcus pneumoniae.

As for `O=C1O[C@@H](CO)CN1c1ccc(N2CCN(c3ccc([N+](=O)[O-])s3)CC2)c(F)c1`, the MIC in the assay on Staphylococcus aureus [1] was 0.5 µg/mL (≈ 1.18 µM); with Moraxella catarrhalis, 2 µg/mL (≈ 4.73 µM); in the assay with Haemophilus influenzae, 8 µg/mL (≈ 18.9 µM); in the assay with Enterococcus faecium, 0.5 µg/mL (≈ 1.18 µM); in the assay with Streptococcus pyogenes, 0.5 µg/mL (≈ 1.18 µM); against Staphylococcus aureus [2], 0.5 µg/mL (≈ 1.18 µM). Moreover, the MIC is 0.5 µg/mL (≈ 1.18 µM) against Staphylococcus aureus [3], 0.5 µg/mL (≈ 1.18 µM) against Enterococcus faecalis, 0.5 µg/mL (≈ 1.18 µM) in the assay with Staphylococcus aureus [4] and 1 µg/mL (≈ 2.37 µM) in the assay with Streptococcus pneumoniae.

Regarding `Cc1ccccc1S(=O)(=O)NC(=O)OC[C@H]1CN(c2ccc(N3CCN(c4ccc([N+](=O)[O-])s4)CC3)c(F)c2)C(=O)O1`, the MIC is 16 µg/mL (≈ 25.8 µM) in the assay with Staphylococcus aureus [1]; greater than 8 µg/mL in the assay with Moraxella catarrhalis; greater than 16 µg/mL against Haemophilus influenzae; 1 µg/mL (≈ 1.61 µM) in the assay on Enterococcus faecium; 0.5 µg/mL (≈ 0.807 µM) in the assay with Streptococcus pyogenes; 16 µg/mL (≈ 25.8 µM) in the assay on Staphylococcus aureus [2]. The MIC came out at 16 µg/mL (≈ 25.8 µM) in the assay with Staphylococcus aureus [3], 8 µg/mL (≈ 12.9 µM) against Enterococcus faecalis, 16 µg/mL (≈ 25.8 µM) in the assay with Staphylococcus aureus [4] and 1 µg/mL (≈ 1.61 µM) against Streptococcus pneumoniae.

Consider `CC(=O)OC[C@H]1CN(c2ccc(N3CCN(c4ccc([N+](=O)[O-])s4)CC3)c(F)c2)C(=O)O1`, for which the MIC against Staphylococcus aureus [1] is 0.5 µg/mL (≈ 1.08 µM); against Moraxella catarrhalis it was greater than 16 µg/mL; against Haemophilus influenzae it was greater than 16 µg/mL; in the assay on Enterococcus faecium it was 1 µg/mL (≈ 2.15 µM); with Streptococcus pyogenes it was 0.25 µg/mL (≈ 0.538 µM); in the assay with Staphylococcus aureus [2] it was 0.5 µg/mL (≈ 1.08 µM). Moreover, the MIC was 0.5 µg/mL (≈ 1.08 µM) with Staphylococcus aureus [3], 0.5 µg/mL (≈ 1.08 µM) against Enterococcus faecalis, 0.5 µg/mL (≈ 1.08 µM) with Staphylococcus aureus [4] and 1 µg/mL (≈ 2.15 µM) with Streptococcus pneumoniae.

For the compound `CC(=O)NC[C@H]1CN(c2ccc(N3CCOCC3)c(F)c2)C(=O)O1` [LINEZOLID], the MIC with Moraxella catarrhalis was greater than 4 µg/mL; in the assay on Haemophilus influenzae, 4 µg/mL (≈ 11.9 µM); against Enterococcus faecium, 2 µg/mL (≈ 5.93 µM); in the assay with Streptococcus pyogenes it was 2 µg/mL (≈ 5.93 µM).

For the compound `CN[C@H](CC(C)C)C(=O)N[C@H]1C(=O)N[C@@H](CC(N)=O)C(=O)N[C@H]2C(=O)N[C@H]3C(=O)N[C@H](C(=O)N[C@H](C(=O)O)c4cc(O)cc(O)c4-c4cc3ccc4O)[C@H](O)c3ccc(c(Cl)c3)Oc3cc2cc(c3O[C@@H]2O[C@H](CO)[C@@H](O)[C@H](O)[C@H]2O[C@H]2C[C@](C)(N)[C@H](O)[C@H](C)O2)Oc2ccc(cc2Cl)[C@H]1O` [VANCOMYCIN], the MIC was greater than 16 µg/mL in the assay on Moraxella catarrhalis, greater than 64 µg/mL against Haemophilus influenzae, greater than 16 µg/mL in the assay with Enterococcus faecium and 0.5 µg/mL (≈ 0.345 µM) against Streptococcus pneumoniae.

The values are drawn from ChEMBL document CHEMBL1146242, “Synthesis and antibacterial activity of novel oxazolidinones with methylene oxygen- and methylene sulfur-linked substituents at C5-position” (2007).
